Assay results published in ChEMBL document CHEMBL2163204, “Synthesis and nicotinic acetylcholine receptor in vitro and in vivo pharmacological properties of 2'-fluoro-3'-(substituted phenyl)deschloroepibatidine analogues of 2'-fluoro-3'-(4-nitrophenyl)deschloroepibatidine” (J Med Chem, 2012).

Experiments:
Mus musculus [1] = assay: Antagonist activity in mouse assessed as inhibition of nicotine-induced antinociception at 10000 ug/kg, sc after 5 mins by hot plate method; type: functional
Mus musculus [2] = assay: Effect on hypothermia in mouse assessed as variation in rectal temperature at 10 mg/kg, sc measured after 30 mins by thermister probe based method; type: functional; details: route subcutaneous
Method in brief: (§1)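 Rectal temperature measured by thermistor probe inserted 24 mm, before and 30 min after s.c. saline or compound. Change computed for each mouse. Room temperature 21–24 °C.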

Mus musculus [3] = assay: Antinociception activity in mouse at 10 mg/kg, sc after 5 mins by tail-flick method; type: functional; details: route subcutaneous
Method in brief: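 Mouse tail-flick: baseline latency 2–4 s, 10 s cutoff, tested 5 min after s.c. injection. %MPE = (test−control)/(10−control)×100. Eight to twelve mice per dose.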

[4] = target: Neuronal acetylcholine receptor subunit alpha-7 (Rattus norvegicus) (UniProt Q05941); assay: Antagonist activity at rat alpha7 nAChR expressed in Xenopus laevis oocytes assessed as inhibition of acetylcholine-induced response at 100 uM after 2 to 6 days by two electrode voltage clamp assay; type: functional, cell-based; details: Oocyte
Chain of Neuronal acetylcholine receptor subunit alpha-7 (Rattus norvegicus) (Q05941 whole entry, the tested form may be a part): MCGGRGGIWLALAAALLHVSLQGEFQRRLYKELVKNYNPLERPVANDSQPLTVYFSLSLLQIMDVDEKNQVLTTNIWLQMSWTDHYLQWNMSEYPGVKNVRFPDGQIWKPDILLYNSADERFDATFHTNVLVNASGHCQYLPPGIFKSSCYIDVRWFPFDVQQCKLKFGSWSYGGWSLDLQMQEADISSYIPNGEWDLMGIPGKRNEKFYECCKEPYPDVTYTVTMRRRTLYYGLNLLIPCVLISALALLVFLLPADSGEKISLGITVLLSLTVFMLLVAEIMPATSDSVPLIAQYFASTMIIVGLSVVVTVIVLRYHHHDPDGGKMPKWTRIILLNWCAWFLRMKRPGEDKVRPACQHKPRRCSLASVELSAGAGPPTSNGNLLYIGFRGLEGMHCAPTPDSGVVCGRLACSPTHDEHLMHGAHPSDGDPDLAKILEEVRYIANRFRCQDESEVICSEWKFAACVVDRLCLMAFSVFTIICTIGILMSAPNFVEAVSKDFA

[5] = target: T1, Neuronal acetylcholine receptor; alpha3/beta4 (Rattus norvegicus) (UniProt P04757+P12392); assay: Antagonist activity at rat alpha3beta4 nAChR expressed in Xenopus laevis oocytes assessed as inhibition of acetylcholine-induced response at 100 uM after 2 to 6 days by two electrode voltage clamp assay; type: functional, cell-based; details: Oocyte
Method in brief: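 Xenopus oocytes expressing rat nAChRs (α4β2 and α3β4 subunits injected at 1:1), recorded by two-electrode voltage clamp in ND96 (pH 7.5) at 20–25 °C. […] Current compared with the mean of three preceding ACh-alone responses and given as % remaining.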

[6] = target: T2, Neuronal acetylcholine receptor; alpha4/beta2 (Rattus norvegicus) (UniProt P09483+P12390); assay: Antagonist activity at rat alpha4beta2 nAChR expressed in Xenopus laevis oocytes assessed as inhibition of acetylcholine-induced response at 100 uM after 2 to 6 days by two electrode voltage clamp assay; type: functional, cell-based; details: Oocyte
Method in brief: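 Xenopus oocytes expressing rat nAChRs (α4β2 and α3β4 subunits injected at 1:1), recorded by two-electrode voltage clamp in ND96 (pH 7.5) at 20–25 °C. Current compared with the mean of three preceding ACh-alone responses and given as % remaining.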

[7] = target: Neuronal acetylcholine receptor subunit alpha-7 (Rattus norvegicus) (UniProt Q05941); assay: Agonist activity at rat alpha7 nAChR expressed in Xenopus laevis oocytes at 100 uM after 2 to 6 days by two electrode voltage clamp assay relative to acetylcholine; type: functional, cell-based; details: Oocyte
Method in brief: (§2)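 Two-electrode voltage clamp on Xenopus oocytes injected with rat subunit cRNA (α3β4 at 1:1 molar ratio), incubated at 19 °C in modified Barth's saline (pH 7.6). Oocytes perfused with ND96 (pH 7.5) at 20–25 °C. 100 µM compound applied for 15 s (α3β4) or 5 s (α7), 3-min washes. Response compared with the mean of three preceding ACh applications and expressed as % of maximal ACh response.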

[8] = target: T1, Neuronal acetylcholine receptor; alpha3/beta4 (Rattus norvegicus); assay: Agonist activity at rat alpha3beta4 nAChR expressed in Xenopus laevis oocytes at 100 uM after 2 to 6 days by two electrode voltage clamp assay relative to acetylcholine; type: functional, cell-based; details: Oocyte; method in brief: as §2
[9] = target: T2, Neuronal acetylcholine receptor; alpha4/beta2 (Rattus norvegicus); assay: Agonist activity at rat alpha4beta2 nAChR expressed in Xenopus laevis oocytes at 100 uM after 2 to 6 days by two electrode voltage clamp assay relative to acetylcholine; type: functional, cell-based; details: Oocyte
Mus musculus [10] = assay: Effect on spontaneous locomotor activity in sc dosed mouse after 5 mins by photocell based method; type: functional
Method in brief: (§3)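 Mice put into photocell activity cages 5 min after s.c. saline or compound. Beam interruptions counted over the next 10 min.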

[11] = target: T3, Neuronal acetylcholine receptor subunit alpha-7 (Rattus norvegicus, UniProt Q05941); assay: Displacement of [125I]iodoMLA from rat cerebral cortex alpha7 nAChR at 50 nM incubated for 2 hrs by microplate scintillation assay; type: tissue-based
T3 sequence (Q05941 whole entry): as the sequence (Q05941 whole entry, the tested form may be a part) above
Method in brief: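 Rat cerebral cortex membranes (3 mg wet weight) in Tris assay buffer pH 7.4. Run in triplicate, 2 h on ice. Nonspecific binding with 300 µM (–)-nicotine. Filtered onto BSA-presoaked GF/B and counted by microplate scintillation.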

[12] = Displacement of [3H]epibatidine from rat cerebral cortex alpha4beta2* nAChR incubated for 4 hrs by liquid scintillation assay; type: tissue-based
Method in brief: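 Washed rat cerebral cortex membranes (3 mg wet weight) in 50 mM Tris pH 7.4 with 120 mM NaCl, 5 mM KCl, 2 mM CaCl2, 1 mM MgCl2. 4 h at room temperature. Nonspecific binding with 300 µM (–)-nicotine. Filtration on PEI-soaked GF/B. Ki from IC50 by Cheng–Prusoff.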

Mus musculus [13] = assay: Antagonist activity in sc dosed mouse assessed as inhibition of nicotine-induced antinociception after 5 mins by tail flick method; type: functional
[14] = target: T3, Neuronal acetylcholine receptor subunit alpha-7; assay: Antagonist activity at rat alpha7 nAChR expressed in Xenopus laevis oocytes assessed as inhibition of acetylcholine-induced response after 2 to 6 days by two electrode voltage clamp assay; type: functional, cell-based, Oocyte
[15] = target: Neuronal acetylcholine receptor; alpha4/beta2 (Rattus norvegicus, UniProt P09483+P12390); assay: Antagonist activity at rat alpha4beta2 nAChR expressed in Xenopus laevis oocytes assessed as inhibition of acetylcholine-induced response after 2 to 6 days by two electrode voltage clamp assay; type: functional, cell-based, Oocyte
Chain of Neuronal acetylcholine receptor; alpha4/beta2 (P09483 whole entry): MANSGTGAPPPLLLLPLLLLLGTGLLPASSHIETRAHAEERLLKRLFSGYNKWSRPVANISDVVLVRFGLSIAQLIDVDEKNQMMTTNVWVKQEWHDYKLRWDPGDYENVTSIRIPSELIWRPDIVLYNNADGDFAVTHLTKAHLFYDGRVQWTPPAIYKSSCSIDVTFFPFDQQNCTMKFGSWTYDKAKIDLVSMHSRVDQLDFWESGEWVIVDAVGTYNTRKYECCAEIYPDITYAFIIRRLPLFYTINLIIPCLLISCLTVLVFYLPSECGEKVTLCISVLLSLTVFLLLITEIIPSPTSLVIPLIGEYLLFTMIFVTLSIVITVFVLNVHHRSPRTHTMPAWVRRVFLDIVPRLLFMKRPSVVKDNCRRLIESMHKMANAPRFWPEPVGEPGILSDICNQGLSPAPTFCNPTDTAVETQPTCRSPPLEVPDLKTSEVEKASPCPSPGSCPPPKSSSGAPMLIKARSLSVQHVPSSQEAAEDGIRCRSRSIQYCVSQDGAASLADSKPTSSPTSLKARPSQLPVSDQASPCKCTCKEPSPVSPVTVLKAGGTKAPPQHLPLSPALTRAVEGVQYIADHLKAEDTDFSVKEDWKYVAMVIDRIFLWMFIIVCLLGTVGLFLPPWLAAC
Chain of Neuronal acetylcholine receptor; alpha4/beta2 (P12390 whole entry): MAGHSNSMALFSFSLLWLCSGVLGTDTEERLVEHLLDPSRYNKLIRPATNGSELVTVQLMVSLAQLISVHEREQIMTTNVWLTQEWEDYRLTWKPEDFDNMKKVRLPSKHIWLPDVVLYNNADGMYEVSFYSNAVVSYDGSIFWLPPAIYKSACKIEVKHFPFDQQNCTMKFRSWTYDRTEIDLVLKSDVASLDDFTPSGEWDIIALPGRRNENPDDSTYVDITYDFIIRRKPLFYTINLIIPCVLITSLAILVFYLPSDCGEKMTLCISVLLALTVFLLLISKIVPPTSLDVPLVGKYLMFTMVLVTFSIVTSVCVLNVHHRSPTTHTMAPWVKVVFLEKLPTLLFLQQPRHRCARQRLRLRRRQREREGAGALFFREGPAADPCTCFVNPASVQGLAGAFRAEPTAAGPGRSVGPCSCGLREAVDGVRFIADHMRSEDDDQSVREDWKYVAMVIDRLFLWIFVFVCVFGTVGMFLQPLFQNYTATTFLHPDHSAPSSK

Mus musculus [16] = assay: Effect on hypothermia in sc dosed mouse assessed as variation in rectal temperature measured after 30 mins by thermister probe based method; type: functional; details: 0.5 h; method in brief: as §1
[17] = target: Neuronal acetylcholine receptor; alpha3/beta4 (Rattus norvegicus, UniProt P04757+P12392); assay: Antagonist activity at rat alpha3beta4 nAChR expressed in Xenopus laevis oocytes assessed as inhibition of acetylcholine-induced response after 2 to 6 days by two electrode voltage clamp assay; type: functional, cell-based, Oocyte
Chain of Neuronal acetylcholine receptor; alpha3/beta4 (P04757 whole entry): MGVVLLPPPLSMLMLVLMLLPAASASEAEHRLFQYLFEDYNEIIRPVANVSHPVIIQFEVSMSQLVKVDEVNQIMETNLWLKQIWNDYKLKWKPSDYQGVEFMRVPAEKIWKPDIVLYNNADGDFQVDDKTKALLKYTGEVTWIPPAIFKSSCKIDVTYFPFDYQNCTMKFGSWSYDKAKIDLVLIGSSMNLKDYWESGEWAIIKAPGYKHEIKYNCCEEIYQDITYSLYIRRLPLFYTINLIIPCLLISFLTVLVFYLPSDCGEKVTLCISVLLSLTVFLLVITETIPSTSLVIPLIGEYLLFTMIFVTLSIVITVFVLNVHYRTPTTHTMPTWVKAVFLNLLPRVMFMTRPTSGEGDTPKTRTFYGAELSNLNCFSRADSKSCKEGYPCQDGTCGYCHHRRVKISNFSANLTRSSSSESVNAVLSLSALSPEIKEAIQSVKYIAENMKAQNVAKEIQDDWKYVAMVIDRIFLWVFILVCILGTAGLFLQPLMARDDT
Chain of Neuronal acetylcholine receptor; alpha3/beta4 (P12392 whole entry): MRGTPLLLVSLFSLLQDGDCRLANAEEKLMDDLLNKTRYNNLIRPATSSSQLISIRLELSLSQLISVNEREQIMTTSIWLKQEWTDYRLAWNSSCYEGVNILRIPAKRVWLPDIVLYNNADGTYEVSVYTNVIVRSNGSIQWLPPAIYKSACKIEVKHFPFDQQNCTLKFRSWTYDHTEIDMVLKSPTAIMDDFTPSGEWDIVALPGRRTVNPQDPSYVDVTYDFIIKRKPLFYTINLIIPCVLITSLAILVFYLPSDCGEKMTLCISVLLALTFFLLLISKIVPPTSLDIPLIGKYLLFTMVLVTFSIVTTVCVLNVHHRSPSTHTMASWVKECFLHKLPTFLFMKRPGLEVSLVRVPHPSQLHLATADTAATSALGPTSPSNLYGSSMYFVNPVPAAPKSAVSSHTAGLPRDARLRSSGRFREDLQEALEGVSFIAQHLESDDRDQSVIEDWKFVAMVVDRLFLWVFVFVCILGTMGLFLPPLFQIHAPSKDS

Mus musculus [18] = assay: Antagonist activity in sc dosed mouse assessed as inhibition of nicotine-induced antinociception after 5 mins by hot plate method; type: functional
Mus musculus [19] = assay: Antinociception activity in mouse assessed as reaction time taken for jumping or licking paws at 10 mg/kg, sc after 5 mins by hot plate method; type: functional; details: route subcutaneous
Method in brief: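 Mice placed on a 55 °C hot plate; latency is time to jump or paw-lick. Two baseline latencies taken at least 10 min apart. Tested 5 min after s.c. dosing. %MPE computed with a 40 s maximum. Eight mice per dose.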

Mus musculus [20] = assay: Effect on spontaneous locomotor activity in mouse at 10 mg/kg, sc after 5 mins by photocell based method; type: functional; details: route subcutaneous; method in brief: as §3
Mus musculus [21] = assay: Antagonist activity in mouse assessed as inhibition of nicotine-induced antinociception at 2000 ug/kg, sc after 5 mins by hot plate method; type: functional
Mus musculus [22] = assay: Antinociception activity in sc dosed mouse after 5 mins by tail-flick method
Mus musculus [23] = assay: Antinociception activity in sc dosed mouse assessed as reaction time taken for jumping or licking paws after 5 mins by hot plate method

Compound	Activity (Mus musculus [2])	Activity (Mus musculus [3])	inhibition [4]	inhibition [5]	inhibition [6]	%max [7]	%max [8]	%max [9]	ED50 (Mus musculus [10])	Ki [11]	Ki [12]	AD50 (Mus musculus [13])	IC50 [14]	IC50 [15]	ED50 (Mus musculus [16])	IC50 [17]	AD50 (Mus musculus [18])	Activity (Mus musculus [19])	Activity (Mus musculus [20])	further results
O=S(=O)(c1ccc(-c2cc(C3CC4CCC3N4)cnc2F)cc1)C(F)(F)F (racemic)	0%	3%	42%	15%	7%	1.8%	1.9%	0%	4.2 mg/kg	> 2000 nM	0.03 nM	1.6 mg/kg								inhibition in vivo at 10 mg/kg (Mus musculus [1]): 50%
O=[N+]([O-])c1ccc(-c2cc(C3CC4CCC3N4)cnc2F)cc1 (racemic)		5%	55%	9%	6%	6%	4%	0%	0.22 mg/kg	> 2000 nM	0.009 nM	0.003 mg/kg	32000 nM	3200 nM	0.21 mg/kg	7900 nM	0.12 mg/kg			
c1cnc2cc3c(cc2n1)[C@@H]1CNC[C@H]3C1 [VARENICLINE]		11%			38%	74%	66%	13%	2.1 mg/kg			0.0002 mg/kg			2.8 mg/kg		0.47 mg/kg	10%		
Fc1ncc(C2CC3CCC2N3)cc1-c1ccc(C(F)(F)F)cc1 (racemic)	0%		3%	4%	8%	4%	0%	0%		> 2000 nM	0.44 nM		4000 nM	6000 nM		5000 nM	6 mg/kg	6%	5%	
NC(=O)c1ccc(-c2cc(C3CC4CCC3N4)cnc2F)cc1 (racemic)		16%	54%	36%	6%	17%	8%	3.5%		1870 nM	0.12 nM	0.009 mg/kg	35000 nM	1500 nM	4.2 mg/kg	35000 nM		60%		inhibition in vivo at 2 mg/kg (Mus musculus [21]): 1%
CS(=O)(=O)c1ccc(-c2cc(C3CC4CCC3N4)cnc2F)cc1 (racemic)	1%	6%	33%	25%		3%	0%	0%			0.17 nM	0.018 mg/kg		2800 nM		11000 nM	2.6 mg/kg	1%	12%	
Clc1ccc([C@H]2CC3CCC2N3)cn1 (mixture of isomers)						150%	97%	131%	0.001 mg/kg						0.004 mg/kg					ED50 (Mus musculus [22]): 0.006 mg/kg; ED50 (Mus musculus [23]): 0.004 mg/kg
N#Cc1ccc(-c2cc(C3CC4CCC3N4)cnc2F)cc1 (racemic)	0%	4%	49%	17%	8%	3%	6%	0%		> 2000 nM	0.19 nM		98000 nM	11000 nM		7000 nM		18%	0%	inhibition in vivo at 10 mg/kg (Mus musculus [1]): 24%
NS(=O)(=O)c1ccc(-c2cc(C3CC4CCC3N4)cnc2F)cc1 (racemic)	0%		18%	5%	4%	1.8%	0%	0%		> 2000 nM	0.94 nM	0.0009 mg/kg					1 mg/kg	19%	5%	
